Activity calls are given as the source filed them. The calls are words filed in the database; no cut-off is given here.
How the values were obtained:
[1] = biological target: T1, Ubiquitin carboxyl-terminal hydrolase 28 (Homo sapiens) (UniProt Q96RU2); test: Inhibition of USP28 in human HeLa cell extracts assessed as inhibition of HA-Ub-C2Br probe labeling at 1 to 100 uM incubated for 30 mins by immunoblot analysis; assay type: cell-free
T1 sequence (whole entry): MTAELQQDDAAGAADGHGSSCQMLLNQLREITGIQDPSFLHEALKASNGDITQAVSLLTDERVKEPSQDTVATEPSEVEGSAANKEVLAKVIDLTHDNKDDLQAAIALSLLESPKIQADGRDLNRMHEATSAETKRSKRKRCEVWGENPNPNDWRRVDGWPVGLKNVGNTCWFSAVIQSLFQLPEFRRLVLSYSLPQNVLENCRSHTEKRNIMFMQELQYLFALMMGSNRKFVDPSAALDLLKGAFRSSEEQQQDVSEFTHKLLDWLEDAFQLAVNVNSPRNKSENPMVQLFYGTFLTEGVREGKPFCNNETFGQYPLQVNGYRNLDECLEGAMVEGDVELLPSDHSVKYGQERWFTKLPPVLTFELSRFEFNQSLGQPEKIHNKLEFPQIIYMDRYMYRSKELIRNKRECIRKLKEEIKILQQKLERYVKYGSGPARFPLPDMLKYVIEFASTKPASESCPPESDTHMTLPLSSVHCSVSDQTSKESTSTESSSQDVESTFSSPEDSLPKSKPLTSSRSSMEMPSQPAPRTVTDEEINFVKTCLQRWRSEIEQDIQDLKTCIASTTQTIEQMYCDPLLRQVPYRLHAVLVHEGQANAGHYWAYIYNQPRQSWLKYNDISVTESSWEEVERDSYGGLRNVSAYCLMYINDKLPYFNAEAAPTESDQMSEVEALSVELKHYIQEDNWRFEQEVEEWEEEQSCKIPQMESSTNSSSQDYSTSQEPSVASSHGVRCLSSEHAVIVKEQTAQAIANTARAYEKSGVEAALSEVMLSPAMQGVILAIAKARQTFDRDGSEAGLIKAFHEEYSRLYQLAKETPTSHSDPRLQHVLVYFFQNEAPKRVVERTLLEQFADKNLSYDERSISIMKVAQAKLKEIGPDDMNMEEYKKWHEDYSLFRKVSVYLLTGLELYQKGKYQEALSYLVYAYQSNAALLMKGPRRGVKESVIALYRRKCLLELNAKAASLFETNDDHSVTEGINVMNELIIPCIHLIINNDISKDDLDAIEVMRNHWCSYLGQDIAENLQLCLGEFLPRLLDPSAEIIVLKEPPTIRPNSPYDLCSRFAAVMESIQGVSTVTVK

Anamorsin (Homo sapiens) [2] = biological target: Anamorsin (Homo sapiens) (UniProt Q6FI81); test: Inhibition of CIAPIN1 in human KMS11 crude cell extracts assessed as induction of formation of high molecular weight complexes with CIAPIN1 at 20 uM incubated for 2 hrs by immunoblot analysis
Chain of Anamorsin (Homo sapiens) (Q6FI81 whole entry, the tested form may be a part): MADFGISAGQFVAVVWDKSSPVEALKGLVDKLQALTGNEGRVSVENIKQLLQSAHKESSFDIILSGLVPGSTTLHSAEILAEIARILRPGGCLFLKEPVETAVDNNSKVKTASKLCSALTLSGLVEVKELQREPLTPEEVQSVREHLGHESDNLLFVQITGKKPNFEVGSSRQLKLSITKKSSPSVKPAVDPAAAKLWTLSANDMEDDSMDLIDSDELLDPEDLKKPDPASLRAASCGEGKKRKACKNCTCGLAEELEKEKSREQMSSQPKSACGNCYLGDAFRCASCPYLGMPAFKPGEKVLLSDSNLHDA

U2OS = test: Cytotoxicity in human U2OS cells assessed as reduction in cell viability incubated for 72 hrs Cell-titer Glo reagent based assay; assay type: functional
In short: (§1)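 KMS11 (RPMI, seeded 25,000/well) or U2OS (DMEM, 10,000/well, adhered overnight) given varying concentrations, 72 h, biological triplicates, DMSO and bortezomib controls. CellTiter Glo luminescence; EC50 by dose-response fit.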

Anamorsin (Homo sapiens) [3] = biological target: Anamorsin (Homo sapiens) (UniProt Q6FI81); test: Inhibition of recombinant purified CIAPIN1 (unknown origin) assessed as covalent adduct formation at 10 molar equivalents incubated for 2 hrs by electrospray MS analysis
In short: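 His-tagged full-length human CIAPIN1 (AA1-312, C-terminal 7x His/TEV, 27 µM) incubated with 10 molar equivalents of compound (270 µM) in PBS for 2 h at room temperature, then analysed intact by ES-MS.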

[4] = biological target: T2, Ubiquitin carboxyl-terminal hydrolase isozyme L5 (Homo sapiens) (UniProt Q9Y5K5); test: Covalent binding affinity to UCH-37 in human U2OS cells at 20 uM using probe-1 by ABPP analysis; assay type: cell-based
T2 sequence (whole entry): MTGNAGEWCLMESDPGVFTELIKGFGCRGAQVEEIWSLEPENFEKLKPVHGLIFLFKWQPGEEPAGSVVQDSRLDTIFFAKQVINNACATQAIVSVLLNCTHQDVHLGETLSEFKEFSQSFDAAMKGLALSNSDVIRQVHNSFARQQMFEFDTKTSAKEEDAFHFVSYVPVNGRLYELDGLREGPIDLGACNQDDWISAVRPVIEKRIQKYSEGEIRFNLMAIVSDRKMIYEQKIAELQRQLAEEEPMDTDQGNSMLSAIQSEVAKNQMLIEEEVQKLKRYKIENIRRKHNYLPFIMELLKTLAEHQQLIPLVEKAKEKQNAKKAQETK
In short: (§2)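 U2OS cells pre-incubated 30 min with competitor (0, 5 or 20 µM), then 5 µM probe 1 for 1 h, in triplicate. Lysates in Triton/SDS buffer mixed with heavy R10K8-labelled probe-treated spike, CuAAC-tagged, NeutrAvidin-enriched, reduced, alkylated, trypsin-digested overnight at 37 °C, LC-MS/MS. Log2(L/H) ratios median-normalised and expressed relative to the no-inhibitor condition.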

Anamorsin (Homo sapiens) [5] = biological target: Anamorsin (Homo sapiens) (UniProt Q6FI81); test: Covalent binding affinity to CIAPIN1 in human U2OS cells at 20 uM using probe-1 by ABPP analysis; assay type: cell-based; in short: as §2
HeLa [6] = test: Inhibition of deubiquitinase in human HeLa cell extracts assessed as inhibition of HA-Ub-C2Br probe labeling at 1 to 100 uM incubated for 30 mins by immunoblot analysis; assay type: cell-free
Anamorsin (Homo sapiens) [7] = biological target: Anamorsin (Homo sapiens) (UniProt Q6FI81); test: Inhibition of CIAPIN1 in human KMS11 cells assessed as induction of protein aggregation at 100 nM incubated for 1 hr by immunoblot analysis; assay type: cell-based
Anamorsin (Homo sapiens) [8] = biological target: Anamorsin (Homo sapiens) (UniProt Q6FI81); test: Inhibition of CIAPIN1 in human KMS11 crude cell extracts assessed as induction of formation of high molecular weight complexes with CIAPIN1 at 20 uM incubated for 2 hrs in presence of GSH by immunoblot analysis
KMS-11 [9] = test: Cytotoxicity in human KMS11 cells assessed as reduction in cell viability at 1 to 10 uM incubated for 16 hrs in presence of GSH by Alamar blue assay; assay type: functional, cell-based
In short: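 KMS11 seeded at 80,000/well, treated with 1 or 10 µM compound with or without 1 mM GSH for 16 h, 6 biological replicates. Alamar blue fluorescence read at 560/590 nm, normalised to DMSO control.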

Anamorsin (Homo sapiens) [10] = biological target: Anamorsin (Homo sapiens) (UniProt Q6FI81); test: Inhibition of recombinant purified CIAPIN1 (unknown origin) assessed as covalent modification of cysteine residues incubated for 30 mins LC-MS/MS analysis
Anamorsin (Homo sapiens) [11] = biological target: Anamorsin (Homo sapiens) (UniProt Q6FI81); test: Inhibition of recombinant purified CIAPIN1 (unknown origin) assessed as disruption of intra-chain disulfide bond in unmodified peptide containing Cys249
[12] = biological target: T1, Ubiquitin carboxyl-terminal hydrolase 28 (Homo sapiens); test: Covalent binding affinity to USP28 in human U2OS cells at 20 uM using probe-1 by ABPP analysis; assay type: cell-based; in short: as §2
Anamorsin (Homo sapiens) [13] = biological target: Anamorsin (Homo sapiens) (UniProt Q6FI81); test: Inhibition of recombinant purified CIAPIN1 (unknown origin) assessed as accumulation of protein aggregates at 0.1 to 1.6 uM incubated for 1 to 6 hrs by size exclusion chromatography
Anamorsin (Homo sapiens) [14] = biological target: Anamorsin (Homo sapiens) (UniProt Q6FI81); test: Inhibition of CIAPIN1 in human KMS11 cells assessed as induction of high molecular weight complex formation at 100 nM incubated for 6 hrs by immunoblot analysis; assay type: cell-based
Anamorsin (Homo sapiens) [15] = biological target: Anamorsin (Homo sapiens) (UniProt Q6FI81); test: Inhibition of CIAPIN1 in human KMS11 cells assessed as deletion of depletion of stable CIAPIN1 levels at 100 nM incubated for 6 hrs by immunoblot analysis; assay type: cell-based
Anamorsin (Homo sapiens) [16] = biological target: Anamorsin (Homo sapiens) (UniProt Q6FI81); test: Inhibition of recombinant purified CIAPIN1 (unknown origin) assessed as increase in high molecular weight CIAPIN1 complexes at 1 to 10 molar equivalent 1 by SDS-PAGE and Coomassie Blue staining based method
In short: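 Recombinant CIAPIN1 (1 mg/mL) incubated with DMSO (0.16%) or compound at 1x, 2x, 5x or 10x molar excess, 30 min at 4 °C. Resolved by SDS-PAGE with Coomassie staining.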

KMS-11 [17] = test: Cytotoxicity in human KMS11 cells assessed as reduction in cell viability incubated for 72 hrs Cell-titer Glo reagent based assay; assay type: functional; details: KMS-11, 72 h; in short: as §1
[18] = biological target: Ubiquitin carboxyl-terminal hydrolase 14 (Homo sapiens) (UniProt P54578); test: Covalent binding affinity to USP14 in human U2OS cells at 20 uM using probe-1 by ABPP analysis; assay type: cell-based; in short: as §2
Chain of Ubiquitin carboxyl-terminal hydrolase 14 (Homo sapiens) (P54578 whole entry): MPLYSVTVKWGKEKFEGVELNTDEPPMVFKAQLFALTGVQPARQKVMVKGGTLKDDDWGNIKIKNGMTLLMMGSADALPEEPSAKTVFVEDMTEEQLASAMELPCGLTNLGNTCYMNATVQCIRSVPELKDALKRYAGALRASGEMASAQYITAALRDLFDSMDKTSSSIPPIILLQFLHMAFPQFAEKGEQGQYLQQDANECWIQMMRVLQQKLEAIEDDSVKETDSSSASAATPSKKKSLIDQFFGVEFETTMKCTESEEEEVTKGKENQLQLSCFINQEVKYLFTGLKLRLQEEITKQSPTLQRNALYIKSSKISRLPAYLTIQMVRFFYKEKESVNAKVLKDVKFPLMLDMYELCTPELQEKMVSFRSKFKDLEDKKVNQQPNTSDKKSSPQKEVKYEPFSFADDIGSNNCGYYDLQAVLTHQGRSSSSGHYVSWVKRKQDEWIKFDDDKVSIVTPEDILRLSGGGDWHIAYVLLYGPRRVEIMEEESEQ

HeLa [19] = test: Inhibition of deubiquitinase in human HeLa cell extracts assessed as induction of accumulation of high molecular weight mTOR proteins at 1 uM incubated for 2 hrs by immunoblot analysis; assay type: cell-free

SMILES | inhibition [1] | inhibition (Anamorsin (Homo sapiens) [2]) | EC50 (U2OS) [nM] | inhibition (Anamorsin (Homo sapiens) [3]) | Activity [4] | Activity (Anamorsin (Homo sapiens) [5]) | inhibition (HeLa [6]) | inhibition (Anamorsin (Homo sapiens) [7]) | inhibition (Anamorsin (Homo sapiens) [8]) | Activity (KMS-11 [9]) | inhibition (Anamorsin (Homo sapiens) [10]) | inhibition (Anamorsin (Homo sapiens) [11]) | Activity [12] | inhibition (Anamorsin (Homo sapiens) [13]) | inhibition (Anamorsin (Homo sapiens) [14]) | inhibition (Anamorsin (Homo sapiens) [15]) | inhibition (Anamorsin (Homo sapiens) [16]) | EC50 (KMS-11 [17]) [nM] | Activity [18] | inhibition (HeLa [19])
C=CC(=O)N1CC/C(=C\c2ccc(F)c([N+](=O)[O-])c2)C(=O)/C(=C/c2ccc(F)c([N+](=O)[O-])c2)C1 | Active | Active | 98 | Active | inactive | Active | Active | Active | inactive | inactive | Active | Active | inactive | Active | Active | Active | Active | 43 | inactive | –
COc1cc(/C=C/C(=O)CC(=O)/C=C/c2ccc(O)c(OC)c2)ccc1O | – | – | – | – | – | – | – | – | – | – | – | – | – | – | – | – | – | – | – | Active
C#CCC(=O)N1CC/C(=C\c2ccc(F)c([N+](=O)[O-])c2)C(=O)/C(=C/c2ccc(F)c([N+](=O)[O-])c2)C1 | – | – | 81 | – | – | – | – | – | – | – | – | – | – | – | – | – | – | 46 | – | –
